Bioassay records (PubChem)
A selection: hits, their analogues and other compounds. The true share with any hit is near 3.6%.
HIF activator – HIF pathway transcriptional activation | U2OS HRE-luciferase reporter, luminescence; normalized: DMSO 0%, desferrioxamine 100% | activation, % at 7.5 µM (by protocol) | 0.32% of 300,000 active | AID 1910;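 active = mean activation of at least 10% of the iron chelator positive control signal, with at least half of replicates also reaching 10%; inconclusive = mean and replicate majority disagree about reaching 10%; inactive = mean and most replicates under 10%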
PfHsp90 set2 – inhibits growth of yeast expressing Plasmodium falciparum Hsp90. 0.32% of 310,000 active. AID 504621. S. cerevisiae expressing PfHsp90, BacTiter-Glo ATP, 48 h; yeast lacking PDR1 and PDR3 efflux regulators. inhibition, % at 9.4 µM;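 active = every replicate shows inhibition above about 80%, whatever the replicate mean, limit read from the data; inconclusive = mean inhibition reaches the set limit but some replicate falls short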;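 also: 0% = DMSO neutral controls and 100% = 20 µM radicicol positive controls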
CSC inhib – blocks cancer stem cells. cancer stem cell-like cells viability, luminescence. inhibition, % at 7.5 µM. 1.1% of 300,000 active. AID 2717; in the data active = inhibition above about 75%; inconclusive = no clear call, values can overlap the other calls; tested in HMLE shEcad cells
Beta apoptosis – beta cell apoptosis inhibition. INS-1E cytokine-induced death, ATP luminescence, 48 h; percent of positive-control rescue, neutral wells zero. protection from apoptosis, % (test concentration not listed). 0.8% of 300,000 active. AID 435005;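 active = Every replicate reaches about 75%, or at least half do and their mean reaches it too, limit read from the data; inconclusive = At least half of replicates reach the limit but their mean does not; inactive = Under half of replicates reach the limit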;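 also: 0% = cytokine-treated negative control wells and 100% = positive control rescue; higher means more ATP so stronger rescue from cytokine killing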
SKKanGAS inh – inhibitors of SKKanGAS S. pyogenes growth in kanamycin (SK-promoter or general growth effect). BacTiter-Glo, 6 h. inhibition, % at 7.5 µM. 1.3% of 300,000 active. AID 1662;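 active = mean replicate score, as percent of positive control median, at least 50; inconclusive = mean below 50 but one replicate at or above 50; inactive = mean and every replicate below 50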;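 also: strain carries kanamycin resistance gene driven by streptokinase promoter and grows in 40 µg/ml kanamycin; loss of luminescence reflects streptokinase promoter inhibition or plain growth inhibition; 0% = median of DMSO wells and 100% = positive control at its reference dose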
T cruzi repl – blocks replication of Trypanosoma cruzi; T. cruzi beta-gal in NIH3T3, luminescence, 90 h; inhibition, % (concentration not given with the values); 1.4% of 300,000 active; AID 1885;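 active = mean inhibition across valid replicates above about 55%, limit read from the data; inconclusive = mean below that limit but half or more replicates reach it; inactive = mean below it, under half of replicates reach it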;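 also: signal also drops with host cell toxicity which is not excluded here; 0% = plate median of DMSO wells and 100% = zero luminescence signal; higher percent means less beta-gal luminescence so fewer parasites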
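Incubation – ≥90 h infection period, 3 h prior cell attachment · System – NIH/3T3 fibroblasts plus reporter T. cruzi · Doses – compound pinned at 50 nL/well, DMSO · Read-out basis – percent inhibition of parasite-derived β-gal signal · Signal – luminescent β-galactosidase signal after 60 min lysis · Also added – 5000 T. cruzi trypomastigotes/well · Medium – Low-serum DMEM with 2% FBS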
* = called active by the depositor; ? = inconclusive; nt = not tested or not shown.

SMILES | HIF activator | PfHsp90 set2 | CSC inhib | Beta apoptosis | SKKanGAS inh | T cruzi repl
CN[C@H]1CCc2cc(OC)c(OC)c(OC)c2-c2ccc(N(C)CC(OC)OC)c(=O)cc21 | 2 | 27 | 80* | 10 | 0 | 17
COc1ccc(Nc2cc(C)nc(NCc3ccccc3)n2)cc1 | 0 | 5 | 34 | 60 | 7 | 61*
O=S(=O)(CCNC1CC1)NC1CCCCC1 | nt | 1 | nt | nt | nt | nt
Cc1ccc(NC(=S)NCCSc2ccc(Cl)cc2)cc1 | 0 | -5 | 11 | -12 | 8 | 51
NC(=O)CC(NC(=O)Cc1ccc(Br)cc1)c1ccc(NC2CCCCCC2)c([N+](=O)[O-])c1 (centres undefined) | -1 | 0 | 76* | -8 | 18 | -11
Cc1c([N+](=O)[O-])cc(C(=O)Oc2cccc(C(=S)N3CCOCC3)c2)cc1[N+](=O)[O-] | 0 | 8 | -9 | -1 | -1 | -3
CCN(C(=O)COC(=O)CSc1ccc(F)cc1)c1c(N)n(Cc2ccccc2)c(=O)[nH]c1=O | nt | 4 | 4 | 0 | nt | nt
C/C(=N\OCc1nc2ccccc2c(=O)n1/N=C/c1cc([N+](=O)[O-])ccc1O)c1ccccc1 | 10* | 0 | ? | 25 | 24 | 21
COc1ccccc1-c1sc2ccccc2c1-c1ccc(OCCN2CCCCC2)cc1 | nt | 3 | nt | nt | nt | nt
Cc1cccc(C(=O)NCC(=O)OCCOc2ccccc2Cl)c1 | 0 | 9 | 2 | -7 | -7 | -14
O=C1NC(=S)S/C1=C\c1ccc(SCc2ccccc2)o1 | nt | 7 | 76* | 8 | nt | nt
CCOC(=O)CSc1nc(-c2ccccn2)ncc1OC | 0 | 10 | 1 | 0 | 11 | -2
CC(C)(C)OC(=O)N1CCC[C@H]1c1nnc(SCc2ccc(Cl)cc2)o1 | 1 | 0 | -3 | 5 | 1 | 11
COc1cc2nc(N3CCN(c4cc(C)ccc4C)CC3)nc(N)c2cc1OC | -5 | 11 | 106* | 118* | -6 | 56*
COc1ccccc1NC(=O)CN1CCC(c2nc3ccc(C)cc3[nH]2)CC1 | 1 | 12 | -8 | -7 | 15 | 9
CNc1nc(N/N=C/c2cc([N+](=O)[O-])ccc2F)nc(Nc2ccccc2)n1 | nt | -7 | nt | nt | nt | nt
C/C(=N\NC(=O)c1cc(-c2ccc(C)s2)nc2ccccc12)c1cccnc1 | 1 | 10 | 9 | -2 | -1 | 18
CCOc1ccc2oc(C(=O)NC3CCN(Cc4ccccc4)CC3)c(C)c2c1 | -1 | nt | 13 | -8 | 0 | 61*
Cc1cccc(C)c1NC(=O)CN1CCN(C(=O)c2ccc(OCc3cn4ccccc4n3)cc2)CC1 | nt | nt | nt | -7 | nt | nt
O=C(Nc1ccccc1)OC1CCC2CC1CCC2OC(=O)Nc1ccccc1 (centres undefined) | 2 | -1 | 68 | 29 | 52* | 48
CC(C)Oc1cccc(C(=O)C2CCCN(Cc3cnn(C(C)C)c3)C2)c1 (centres undefined) | 0 | -7 | 6 | nt | -14 | 78*
O=c1c2c3c(sc2n(CCN2CCCCC2)c(=O)n1Cc1ccco1)CCCCC3 | -1 | nt | -3 | 93* | 0 | 63*
O=S(=O)(c1ccc(Br)cc1F)N1CCCCC1CCO (centres undefined) | nt | 14 | nt | nt | nt | nt
COc1ccc(OC)c(C(=O)c2ccc([N+](=O)[O-])cc2)c1 | nt | -7 | nt | nt | nt | nt
Cc1nn(Cc2ccc(C(=O)Nc3nccs3)cc2)c(C)c1Cl | 0 | nt | 83* | 0 | 2 | -50
SMILES | HIF activator | PfHsp90 set2 | CSC inhib | Beta apoptosis | SKKanGAS inh | T cruzi repl
O=c1c2ccccc2nc(/C=C/c2ccc([N+](=O)[O-])o2)n1CCCO | 5 | -22 | 14 | 2 | 50* | 62*
COc1ccc(CN(C)C(=O)C(CCSC)NS(=O)(=O)c2ccc3c(c2)OCCO3)c(OC)c1OC (centres undefined) | nt | -9 | nt | nt | nt | nt
COc1ccc(-c2cc(C)no2)cc1S(=O)(=O)NCc1ccc(OC(C)C)cc1 | 0 | -24 | 5 | -4 | 6 | 1
O=c1c2c(nc(NCCO)n1CC1CCCCC1)-c1ccccc1CC21CCCC1 | -5 | 4 | -4 | 1 | 87* | 23
Cc1ccc(S(=O)(=O)c2c(C)nn(C(C)(C)C)c2OC(=O)c2ccco2)cc1 | -1 | 0 | -1 | -2 | 4 | -38
COc1ccc(CCN2CCCC(CN(C)C(=O)c3cc(C)oc3C)C2)cc1 (centres undefined) | 4 | 12 | -1 | nt | 47 | 63*
CCCNc1ncc2c(=O)[nH][nH]c(=O)c2n1 | nt | 11 | nt | nt | nt | nt
Nc1nc(-c2ccccc2)c(-c2ccc([N+](=O)[O-])cc2)s1 | 0 | 1 | 38 | 93* | -1 | -8
Cc1cc(N/N=C/c2ccc(O)cc2O)nc(-n2nc(C)cc2C)n1 | 4 | 17 | 29 | 99* | -7 | 60*
Cc1ccnc(NS(=O)(=O)c2ccc(NC(=O)c3ccc([N+](=O)[O-])s3)cc2)n1 | -1 | 2 | 27 | -9 | 2 | 67*
CCOc1cc(N2CCOCC2)c(OCC)cc1NC(=O)COC(=O)c1ccc(Cl)nc1 | nt | nt | -11 | -12 | nt | nt
COc1ccc(NC(=S)NNc2ccc(C(=O)O)cc2)cc1 | -34 | -17 | 4 | nt | 5 | -9
COc1ccccc1N(CC(=O)NCCSCc1cccc(C)c1)S(=O)(=O)c1ccccc1 | 0 | -29 | -2 | 0 | 5 | 15
O=C(Nc1nc(-c2ccccn2)cs1)Nc1ccc(F)cc1F | 3 | -2 | -14 | 77* | 90* | 55*
CC(C)CC(=O)Nc1c2c(nn1-c1ccc(F)cc1)CS(=O)(=O)C2 | 2 | -22 | -6 | -3 | 2 | -9
COc1cc([C@@H]2c3cc4c(cc3[C@@H](NC3CCN(Cc5ccccc5)CC3)[C@H]3COC(=O)[C@H]23)OCO4)cc(OC)c1O | 15* | nt | nt | nt | 8 | 24
Clc1ccc(SCc2cc(N3CCOCC3)nc(-c3ccccn3)n2)cc1 | 0 | -22 | 10 | 99* | -1 | 60*
Cc1ccc([N+](=O)[O-])cc1NC(=O)c1ccc(CSc2ccccc2)cc1 | 0 | -10 | 4 | -2 | 0 | -3
Cc1cc(C(=O)N/N=C/c2cccc3ccccc23)c(C)o1 | 0 | 1 | 10 | 6 | -9 | -3
CCOC(=O)/C(C#N)=C(\O)c1ccc(NC(=O)c2ccc([N+](=O)[O-])cc2)cc1 | 0 | nt | -4 | 0 | 8 | 3
